Assay results: ChEMBL document CHEMBL2417520, “Synthesis and biological evaluation of amino analogs of Ludartin: potent and selective cytotoxic agents” (Bioorg Med Chem Lett, 2013)

What was measured:
THP-1 [1] = assay: Cytotoxicity against human THP1 cells assessed as cell growth inhibition after 48 hrs by sulphorhodamine B assay; format: functional, cell-based; details: THP-1, 48 h
Outline: (§1)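 Cells grown in RPMI-1640 with 10% FBS and penicillin/streptomycin at 37 °C under 5% CO2, then allowed to adhere overnight. Only analogs giving >50% inhibition at 50 µM were retested at 10–100 µM for 48 h. Cells were fixed with cold TCA and stained with 0.4% SRB in 1% acetic acid. Dye was solubilised in 10 mM Tris and read at 570 nm to give IC50.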

A549 [2] = assay: Cytotoxicity against human A549 cells assessed as cell growth inhibition at 50 uM after 48 hrs by sulphorhodamine B assay; format: functional; details: A549, 48 h, read-out: GI
Outline: (§2)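 Single-concentration screen of analogs at 50 µM for 48 h on overnight-adhered cells maintained in RPMI-1640/10% FBS at 37 °C, 5% CO2. Cells were fixed with ice-cold TCA (60 min) and stained 30 min with 0.4% SRB in 1% acetic acid. Bound dye was dissolved in 10 mM Tris and OD read at 570 nm, expressed as % growth inhibition.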

THP-1 [3] = assay: Cytotoxicity against human THP1 cells assessed as cell growth inhibition at 50 uM after 48 hrs by sulphorhodamine B assay; format: functional; details: THP-1, 48 h, read-out: GI; outline: as §2
HCT-116 [4] = assay: Cytotoxicity against human HCT116 cells assessed as cell growth inhibition at 50 uM after 48 hrs by sulphorhodamine B assay; format: functional; details: HCT-116, 48 h, read-out: GI; outline: as §2
PC-3 [5] = assay: Cytotoxicity against human PC3 cells assessed as cell growth inhibition after 48 hrs by sulphorhodamine B assay; format: functional, cell-based; details: PC-3, 48 h; outline: as §1
HCT-116 [6] = assay: Cytotoxicity against human HCT116 cells assessed as cell growth inhibition after 48 hrs by sulphorhodamine B assay; format: functional, cell-based; details: HCT-116, 48 h; outline: as §1
PC-3 [7] = assay: Cytotoxicity against human PC3 cells assessed as cell growth inhibition at 50 uM after 48 hrs by sulphorhodamine B assay; format: functional; details: PC-3, 48 h, read-out: GI; outline: as §2
A549 [8] = assay: Cytotoxicity against human A549 cells assessed as cell growth inhibition after 48 hrs by sulphorhodamine B assay; format: functional, cell-based; details: A549, 48 h; outline: as §1
A549 [9] = assay: Ratio of ludartin IC50 to compound IC50 for human A549 cells; format: functional
PC-3 [10] = assay: Ratio of ludartin IC50 to compound IC50 for human PC3 cells; format: functional

| SMILES | IC50 (THP-1 [1]) | inhibition of growth at 50 µM (A549 [2]) | inhibition of growth at 50 µM (THP-1 [3]) | inhibition of growth at 50 µM (HCT-116 [4]) | IC50 (PC-3 [5]) | IC50 (HCT-116 [6]) | inhibition of growth at 50 µM (PC-3 [7]) | IC50 (A549 [8]) | Ratio IC50 (A549 [9]) | Ratio IC50 (PC-3 [10]) |
| --- | --- | --- | --- | --- | --- | --- | --- | --- | --- | --- |
| C=C1C(=O)O[C@H]2[C@H]1CCC(C)=C1C[C@H]3O[C@@]3(C)[C@@H]12 [LUDARTIN] | 3.1 µM | 97% | 98% | 97% | 7.5 µM | 6.9 µM | 97% | 7.4 µM |  |  |
| CCCCNC[C@@H]1C(=O)O[C@H]2[C@H]1CCC(C)=C1C[C@H]3O[C@@]3(C)[C@@H]12 |  | 0% | 28% | 4% |  |  | 14% |  |  |  |
| CC1=C2C[C@H]3O[C@@]3(C)[C@@H]2[C@H]2OC(=O)[C@@H](Cn3cncn3)[C@@H]2CC1 | 15 µM | 69% | 83% | 70% | 35 µM | 20 µM | 66% | 32 µM |  |  |
| C#CCNC[C@@H]1C(=O)O[C@H]2[C@H]1CCC(C)=C1C[C@H]3O[C@@]3(C)[C@@H]12 |  | 36% | 40% | 4% |  |  | 33% |  |  |  |
| CC1=C2C[C@H]3O[C@@]3(C)[C@@H]2[C@H]2OC(=O)[C@@H](CN3CCCC3)[C@@H]2CC1 | 26 µM | 0% | 67% | 15% |  |  | 11% |  |  |  |
| CC1=C2C[C@H]3O[C@@]3(C)[C@@H]2[C@H]2OC(=O)[C@@H](Cn3nc4ccccc4n3)[C@@H]2CC1 |  | 25% | 15% | 13% |  |  | 40% |  |  |  |
| CC1=C2C[C@H]3O[C@@]3(C)[C@@H]2[C@H]2OC(=O)[C@@H](CN3CCCCC3)[C@@H]2CC1 | 3.9 µM | 87% | 93% | 90% | 23 µM | 4 µM | 85% | 17 µM |  |  |
| CCCNC[C@@H]1C(=O)O[C@H]2[C@H]1CCC(C)=C1C[C@H]3O[C@@]3(C)[C@@H]12 |  | 39% | 23% | 2% |  |  | 17% |  |  |  |
| CNC[C@@H]1C(=O)O[C@H]2[C@H]1CCC(C)=C1C[C@H]3O[C@@]3(C)[C@@H]12 |  | 10% | 25% | 16% |  |  | 12% |  |  |  |
| CC1=C2C[C@H]3O[C@@]3(C)[C@@H]2[C@H]2OC(=O)[C@@H](Cn3cnc([N+](=O)[O-])c3)[C@@H]2CC1 |  | 0% | 32% | 30% |  |  | 15% |  |  |  |
| CC1=C2C[C@H]3O[C@@]3(C)[C@@H]2[C@H]2OC(=O)[C@@H](CN3CCOCC3)[C@@H]2CC1 | 2.8 µM | 42% | 97% | 58% |  |  | 59% |  |  |  |
| CCNC[C@@H]1C(=O)O[C@H]2[C@H]1CCC(C)=C1C[C@H]3O[C@@]3(C)[C@@H]12 | 29 µM | 20% | 68% | 36% |  |  | 43% |  |  |  |
| CC1=C2C[C@H]3O[C@@]3(C)[C@@H]2[C@H]2OC(=O)[C@@H](Cn3ccnc3)[C@@H]2CC1 |  | 0% | 36% | 42% |  |  | 53% |  |  |  |
| CC1=C2C[C@H]3O[C@@]3(C)[C@@H]2[C@H]2OC(=O)[C@@H](Cn3ncc4cc([N+](=O)[O-])ccc43)[C@@H]2CC1 | 31 µM | 99% | 72% | 57% | 34 µM | 40 µM | 52% | 2.6 µM | 3 |  |
| CC1=C2C[C@H]3O[C@@]3(C)[C@@H]2[C@H]2OC(=O)[C@@H](CNCc3ccc(F)cc3)[C@@H]2CC1 |  | 16% | 26% | 0% |  |  | 64% |  |  |  |
| CCN(CC)C[C@@H]1C(=O)O[C@H]2[C@H]1CCC(C)=C1C[C@H]3O[C@@]3(C)[C@@H]12 | 3.5 µM | 73% | 98% | 95% | 32 µM | 3.7 µM | 56% | 22 µM |  |  |
| CC1=C2C[C@H]3O[C@@]3(C)[C@@H]2[C@H]2OC(=O)[C@@H](Cn3ncc4ccc([N+](=O)[O-])cc43)[C@@H]2CC1 | 29 µM | 84% | 63% | 86% | 2.2 µM | 17 µM | 99% | 35 µM |  | 3 |
| C=CCNC[C@@H]1C(=O)O[C@H]2[C@H]1CCC(C)=C1C[C@H]3O[C@@]3(C)[C@@H]12 |  | 0% | 39% | 28% |  |  | 16% |  |  |  |
